Reference: ChEMBL document CHEMBL1149906, “Perennisosides I-VII, acylated triterpene saponins with antihyperlipidemic activities from the flowers of Bellis perennis” (2008)

Legend:
Format in all cases: functional
[1] = test system: Mus musculus; test: Inhibition of serum triglyceride elevation in olive oil-treated ddY mouse at 250 mg/kg, po after 2 hrs
[2] = test system: Mus musculus; test: Inhibition of serum triglyceride elevation in olive oil-treated ddY mouse at 250 mg/kg, po after 6 hrs
[3] = test system: Mus musculus; test: Inhibition of serum triglyceride elevation in olive oil-treated ddY mouse at 500 mg/kg, po after 4 hrs
[4] = test system: Mus musculus; test: Inhibition of serum triglyceride elevation in olive oil-treated ddY mouse at 250 mg/kg, po after 4 hrs
[5] = test system: Mus musculus; test: Inhibition of serum triglyceride elevation in olive oil-treated ddY mouse at 500 mg/kg, po after 2 hrs
[6] = test system: Mus musculus; test: Inhibition of serum triglyceride elevation in olive oil-treated ddY mouse at 125 mg/kg, po after 6 hrs
[7] = test system: Mus musculus; test: Inhibition of serum triglyceride elevation in olive oil-treated ddY mouse at 500 mg/kg, po after 6 hrs
[8] = test system: Mus musculus; test: Inhibition of serum triglyceride elevation in olive oil-treated ddY mouse at 125 mg/kg, po after 4 hrs
[9] = test system: Mus musculus; test: Inhibition of serum triglyceride elevation in olive oil-treated ddY mouse at 125 mg/kg, po after 2 hrs
[10] = test system: Mus musculus; test: Inhibition of serum triglyceride elevation in olive oil-treated ddY mouse at 100 mg/kg, po after 6 hrs
In short: (§1)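 Male ddY mice (25–30 g) fasted 24–26 h with free access to water, kept conscious. Test sample given orally, then olive oil 5 mL/kg po 30 min later. Blood drawn from the infraorbital venous plexus 2, 4 and 6 h after the olive oil. Serum TG measured by an enzymatic kit; n = 6 per group; means ± SEM.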

[11] = test system: Mus musculus; test: Inhibition of serum triglyceride elevation in olive oil-treated ddY mouse at 100 mg/kg, po after 2 hrs; in short: as §1
[12] = test system: Mus musculus; test: Inhibition of serum triglyceride elevation in olive oil-treated ddY mouse at 50 mg/kg, po after 6 hrs; in short: as §1
[13] = test system: Mus musculus; test: Inhibition of serum triglyceride elevation in olive oil-treated ddY mouse at 50 mg/kg, po after 4 hrs; in short: as §1
[14] = test system: Mus musculus; test: Inhibition of serum triglyceride elevation in olive oil-treated ddY mouse at 25 mg/kg, po after 4 hrs; in short: as §1
[15] = test system: Mus musculus; test: Inhibition of serum triglyceride elevation in olive oil-treated ddY mouse at 50 mg/kg, po after 2 hrs; in short: as §1
[16] = test system: Mus musculus; test: Inhibition of serum triglyceride elevation in olive oil-treated ddY mouse at 25 mg/kg, po after 6 hrs; in short: as §1
[17] = test system: Mus musculus; test: Inhibition of serum triglyceride elevation in olive oil-treated ddY mouse at 100 mg/kg, po after 4 hrs; in short: as §1
[18] = test system: Mus musculus; test: Inhibition of serum triglyceride elevation in olive oil-treated ddY mouse at 25 mg/kg, po after 2 hrs; in short: as §1
[19] = test system: Mus musculus; test: Inhibition of serum triglyceride elevation in olive oil-treated ddY mouse at 12.5 mg/kg, po after 2 hrs
[20] = test system: Mus musculus; test: Inhibition of serum triglyceride elevation in olive oil-treated ddY mouse at 6.25 mg/kg, po after 6 hrs
[21] = test system: Mus musculus; test: Inhibition of serum triglyceride elevation in olive oil-treated ddY mouse at 12.5 mg/kg, po after 6 hrs
[22] = test system: Mus musculus; test: Inhibition of serum triglyceride elevation in olive oil-treated ddY mouse at 6.25 mg/kg, po after 4 hrs
[23] = test system: Mus musculus; test: Inhibition of serum triglyceride elevation in olive oil-treated ddY mouse at 6.25 mg/kg, po after 2 hrs
[24] = test system: Mus musculus; test: Inhibition of serum triglyceride elevation in olive oil-treated ddY mouse at 12.5 mg/kg, po after 4 hrs

| Compound | Activity [10] | Activity [11] | Activity [12] | Activity [13] | Activity [14] | Activity [15] | Activity [16] | Activity [17] | Activity [18] | other results |
| --- | --- | --- | --- | --- | --- | --- | --- | --- | --- | --- |
| CCOC(=O)C(C)(C)Oc1ccc(Cl)cc1 [CLOFIBRATE] |  |  |  |  |  |  |  |  |  | Activity [1]: 441.2 mg/dL; Activity [2]: 443.3 mg/dL; Activity [3]: 239.7 mg/dL; Activity [4]: 340.5 mg/dL; Activity [5]: 318.2 mg/dL; Activity [6]: 333.4 mg/dL; Activity [7]: 373.5 mg/dL; Activity [8]: 295 mg/dL; Activity [9]: 377.5 mg/dL |
| CC(=O)OC[C@H]1O[C@@H](OC(=O)[C@]23CCC(C)(C)C[C@H]2C2=CC[C@@H]4[C@@]5(C)C[C@H](O)[C@H](O)[C@@](C)(COC(C)=O)[C@@H]5CC[C@@]4(C)[C@]2(C)CC3)[C@H](O[C@@H]2O[C@@H](C)[C@H](O)[C@@H](O)[C@H]2O)[C@@H](O[C@@H]2O[C@H](CO)[C@@H](O)[C@H](O)[C@H]2O)[C@@H]1O [PERENNISOSIDE I] | 208.2 mg/dL | 135.7 mg/dL | 203.7 mg/dL | 355.8 mg/dL | 357.7 mg/dL | 326.9 mg/dL | 222.7 mg/dL | 278.7 mg/dL | 337 mg/dL |  |
| CCCCCCCCCCC[C@@H](C[C@@H]1OC(=O)[C@H]1CCCCCC)OC(=O)[C@H](CC(C)C)NC=O [ORLISTAT] |  |  |  |  | 132.2 mg/dL |  | 140.1 mg/dL |  | 158.9 mg/dL | Activity [19]: 187.9 mg/dL; Activity [20]: 155.6 mg/dL; Activity [21]: 189.7 mg/dL; Activity [22]: 179.3 mg/dL; Activity [23]: 266.4 mg/dL; Activity [24]: 176 mg/dL |
| CC(=O)OC[C@H]1O[C@@H](OC(=O)[C@]23CCC(C)(C)C[C@H]2C2=CC[C@@H]4[C@@]5(C)C[C@H](O)[C@H](O)[C@@](C)(COC(C)=O)[C@@H]5CC[C@@]4(C)[C@]2(C)CC3)[C@H](O[C@@H]2O[C@@H](C)[C@H](O)[C@@H](O)[C@H]2O)[C@@H](O[C@@H]2O[C@H](CO)[C@H](O)[C@H](O)[C@H]2O)[C@@H]1O [PERENNISOSIDE II] | 80.6 mg/dL | 179.4 mg/dL | 104.6 mg/dL | 180.4 mg/dL | 147 mg/dL | 232.5 mg/dL | 87 mg/dL | 155.6 mg/dL | 204.6 mg/dL |  |
